Values after ≈ are worked out from the molar mass of the structure shown. Active and inactive are the calls of the source. No cut-off for these calls is given here.
Columns and labels:
KB = experiment: Cytotoxicity against human KB cells after 48 hrs by neutral red assay; type: functional, cell-based
How it was run: (§1)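 Cells seeded at 25,000/well, incubated 24 h, then exposed to samples for 48 h. Viable cells measured by Neutral Red uptake. IC50 from logarithmic plots of growth inhibition vs concentration. Doxorubicin positive control, DMSO vehicle control.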

SK-MEL = experiment: Cytotoxicity against human SK-MEL cells after 48 hrs by neutral red assay; type: functional, cell-based; how it was run: as §1
[1] = Selectivity index, IC50 for african green monkey (Cercopithecus aethiops) Vero cells to IC50 for chloroquine-sensitive Plasmodium falciparum D6; type: functional
How it was run: (§2)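 Selectivity index = IC50 against VERO cells divided by IC50 against P. falciparum (D6 or W2, respectively), each from the corresponding in-house assay.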

Plasmodium falciparum [2] = experiment: Antimalarial activity after 72 hrs against […] Plasmodium falciparum D6 by pLDH activity; type: functional, organism-based; conditions: D6, 72 h
How it was run: (§3)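 P. falciparum-infected red cells (2% parasitemia, 2% hematocrit) in RPMI-1640 with 10% human serum and 60 μg/mL amikacin, exposed to serial sample concentrations. Gassed with 90% N2/5% O2/5% CO2, incubated 37 °C for 72 h. Parasite LDH activity read colorimetrically with Malstat reagent.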

Candida albicans [3] = experiment: Antimicrobial activity against Candida albicans ATCC 90028 by NCCLS method; type: functional, organism-based
How it was run: (§4)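 Samples serially diluted in 20% DMSO/saline, tested in duplicate. Inocula set by OD630: C. albicans RPMI pH 4.5, 1·10^4 CFU/mL; C. neoformans Sabouraud dextrose, 1·10^5; MRSA cation-adjusted Mueller-Hinton pH 7.3, 5·10^5; M. intracellulare 7H9/OADC + 5% Alamar Blue pH 7.3, 2·10^6; A. fumigatus RPMI pH 7.3 + 5% Alamar Blue, 3·10^4.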

Plasmodium falciparum [4] = experiment: Antimalarial activity after 72 hrs against chloroquine-resistant Plasmodium falciparum W2 by pLDH activity; type: functional, organism-based; conditions: W2, 72 h; how it was run: as §3
Leishmania donovani = experiment: Antileishmanial activity against Leishmania donovani promastigotes after 48 hrs by alamar blue assay; type: functional, organism-based
Vero [5] = experiment: Cytotoxicity against african green monkey Vero cells after 48 hrs by neutral red assay; type: cell-based, Chlorocebus sabaeus; conditions: Chlorocebus sabaeus, Vero, 48 h; read-out: IC50; how it was run: as §1
Aspergillus fumigatus [6] = experiment: Antimicrobial activity against Aspergillus fumigatus ATCC 90906 by alamar blue assay; type: functional, organism-based; conditions: for IC50: read-out: IC50; how it was run: as §4
BT-549 = experiment: Cytotoxicity against human BT549 cells after 48 hrs by neutral red assay; type: functional, cell-based; conditions: BT-549, 48 h; how it was run: as §1
Cryptococcus neoformans [7] = experiment: Antimicrobial activity against Cryptococcus neoformans ATCC 90113 by NCCLS method; type: functional, organism-based; how it was run: as §4
Vero [8] = experiment: Cytotoxicity against african green monkey Vero cells; type: cell-based; conditions: Chlorocebus sabaeus; how it was run: as §1
SK-OV-3 = experiment: Cytotoxicity against human SKOV3 cells after 48 hrs by neutral red assay; type: functional, cell-based; conditions: SK-OV-3, 48 h; how it was run: as §1
[9] = Selectivity index, IC50 for african green monkey (Cercopithecus aethiops) Vero cells to IC50 for […]; type: functional; how it was run: as §2
[10] = tested on: Mycobacterium intracellulare; experiment: Antimicrobial activity against Mycobacterium intracellular ATCC 23068 by alamar blue assay; type: functional, organism-based
How it was run: as §4, with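 “3·10^4. Read at 630 nm or 544ex/590em before and after incubation.” for “3·10^4.”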

Staphylococcus aureus [11] = experiment: Antimicrobial activity against methicillin-resistant Staphylococcus aureus ATCC 43300 by NCCLS method; type: functional, organism-based; how it was run: as §4
Vero [12] = experiment: Cytotoxicity against african green monkey Vero cells at 4760 ng/mL; type: cell-based, Chlorocebus sabaeus
Staphylococcus aureus [13] = experiment: Antimicrobial activity against methicillin-resistant Staphylococcus aureus ATCC 43300 by NCCLS method in presence of 5% human serum; type: functional, organism-based
Candida albicans [14] = experiment: Antimicrobial activity against Candida albicans ATCC 90028 by NCCLS method in presence of 5% human serum; type: functional, organism-based
Aspergillus fumigatus [15] = experiment: Antimicrobial activity against Aspergillus fumigatus ATCC 90906 by alamar blue assay in presence of 5% human serum; type: functional, organism-based
[16] = tested on: Mycobacterium intracellulare; experiment: Antimicrobial activity against Mycobacterium intracellular ATCC 23068 by alamar blue assay in presence of 5% human serum; type: functional, organism-based
Cryptococcus neoformans [17] = experiment: Antimicrobial activity against Cryptococcus neoformans ATCC 90113 by NCCLS method in presence of 5% human serum; type: functional, organism-based
[18] = Toxicity in RBC assessed as hemolysis; type: cell-based; conditions: Erythrocyte
LLC-PK1 = experiment: Cytotoxicity against pig LLC-PK1 cells after 48 hrs by neutral red assay; type: cell-based, Sus scrofa; conditions: Sus scrofa, LLC-PK1, 48 h; read-out: IC50; how it was run: as §1
[19] = Aspergillus fumigatus, ATCC 90906
[20] = Candida albicans, ATCC 90028, read-out: IC50

C[C@H]1N[C@@H](CCCCCCCCCCC2=C[C@@H](CCCCCCCCCC[C@@H]3CC[C@H](O)[C@@H](C)N3)[C@@H]3CCCN3C2)CC[C@H]1O [ISOPROSOPILOSINE]
IC50 (KB): 2.2 µg/mL (≈ 3.49 µM)
IC50 (SK-MEL): < 1.1 µg/mL
Ratio IC50 [1]: 22
IC50 (Plasmodium falciparum [2]): 0.083 µg/mL (≈ 0.132 µM)
IC50 (Candida albicans [3]): Not Active
IC50 (Plasmodium falciparum [4]): 0.15 µg/mL (≈ 0.238 µM)
IC50 (Leishmania donovani): 0.26 µg/mL (≈ 0.413 µM)
IC50 (Vero [5]): 1.8 µg/mL (≈ 2.86 µM)
MFC (Aspergillus fumigatus [6]; [19]): 2.5 µg/mL (≈ 3.97 µM)
MIC (Aspergillus fumigatus [6]; [19]): 0.16 µg/mL (≈ 0.254 µM)
IC50 (Aspergillus fumigatus [6]; [19]): 0.1 µg/mL (≈ 0.159 µM)
IC50 (BT-549): 2.5 µg/mL (≈ 3.97 µM)
IC50 (Cryptococcus neoformans [7]): 0.4 µg/mL (≈ 0.635 µM)
MFC (Cryptococcus neoformans [7]): 0.63 µg/mL (≈ 1 µM)
MIC (Cryptococcus neoformans [7]): 0.63 µg/mL (≈ 1 µM)
IC50 (Vero [8]): 1.8 µg/mL (≈ 2.86 µM)
IC50 (SK-OV-3): < 1.1 µg/mL
Ratio IC50 [9]: 12
IC50 [10]: 1.5 µg/mL (≈ 2.38 µM)
IC50 (Staphylococcus aureus [11]): 1 µg/mL (≈ 1.59 µM)
MIC (Staphylococcus aureus [11]): 2.5 µg/mL (≈ 3.97 µM)

O=C(O)c1cn(C2CC2)c2cc(N3CCNCC3)c(F)cc2c1=O [CIPROFLOXACIN]
MBC [10]: inactive
MIC [10]: 0.63 µg/mL (≈ 1.9 µM)
MBC (Staphylococcus aureus [11]): inactive
MIC (Staphylococcus aureus [11]): 0.3 µg/mL (≈ 0.905 µM)

C[C@H]1N[C@@H](CCCCCCCCCCC2=C[C@@H](CCCCCCCCCC[C@@H]3CC[C@H](O)[C@@H](C)N3)[C@@H]3CCCN3C2)CC[C@H]1O.Cl.Cl
Ratio IC50 [1]: >12.5
IC50 (Plasmodium falciparum [2]): 0.38 µg/mL
IC50 (Candida albicans [3]; [20]): 7.5 µg/mL
IC50 (Plasmodium falciparum [4]): 0.29 µg/mL
IC50 (Leishmania donovani): 0.7 µg/mL
IC90 (Leishmania donovani): 1.2 µg/mL
IC50 (Vero [12]): Non-toxic
IC50 (Aspergillus fumigatus [6]; [19]): 6.5 µg/mL
IC50 (Cryptococcus neoformans [7]): 0.85 µg/mL
MFC (Cryptococcus neoformans [7]): 2.5 µg/mL
MIC (Cryptococcus neoformans [7]): 1.25 µg/mL
Ratio IC50 [9]: >16.4
IC50 [10]: 10 µg/mL
IC50 (Staphylococcus aureus [11]): 3 µg/mL

C[C@H]1N[C@@H](CCCCCCCCCCC2=C[C@@H](CCCCCCCCCC[C@@H]3CC[C@H](O)[C@@H](C)N3)[C@@H]3CCCN3C2)CC[C@H]1O
Activity (Staphylococcus aureus [13]): Active
Activity (Candida albicans [14]): Active
MFC (Candida albicans [3]): inactive
MIC (Candida albicans [3]): inactive
Activity (Aspergillus fumigatus [15]): Active
MFC (Aspergillus fumigatus [6]): inactive
Activity [16]: Active
Activity (Cryptococcus neoformans [17]): Active
MBC [10]: inactive
MIC [10]: inactive
MBC (Staphylococcus aureus [11]): inactive

C[C@@H]1[C@H](O)[C@@H](C)/C=C/C=C/C=C/C=C/C=C/C=C/C=C/[C@H](O[C@@H]2O[C@H](C)[C@@H](O)[C@H](N)[C@@H]2O)C[C@@H]2O[C@](O)(C[C@@H](O)C[C@@H](O)[C@H](O)CC[C@@H](O)C[C@@H](O)CC(=O)O[C@H]1C)C[C@H](O)[C@H]2C(=O)O [AMPHOTERICIN B]
IC50 (KB): > 25 µg/mL
IC50 (SK-MEL): 5 µg/mL (≈ 5.41 µM)
IC50 [18]: 3.9 µg/mL (≈ 4.22 µM)
MIC (Candida albicans [3]; Candida albicans, ATCC 90028): 0.63 µg/mL (≈ 0.682 µM)
IC50 (Candida albicans [3]; [20]): 0.35 µg/mL (≈ 0.379 µM)
IC50 (Vero [5]): 7.5 µg/mL (≈ 8.12 µM)
MIC (Aspergillus fumigatus [6]; [19]): 0.63 µg/mL (≈ 0.682 µM)
IC50 (Aspergillus fumigatus [6]; [19]): 0.4 µg/mL (≈ 0.433 µM)
IC50 (BT-549): 5.5 µg/mL (≈ 5.95 µM)
IC50 (Cryptococcus neoformans [7]): 0.45 µg/mL (≈ 0.487 µM)
IC50 (SK-OV-3): > 25 µg/mL

COc1cccc2c1C(=O)c1c(O)c3c(c(O)c1C2=O)C[C@@](O)(C(=O)CO)C[C@@H]3O[C@H]1C[C@H](N)[C@H](O)[C@H](C)O1 [DOXORUBICIN]
IC50 (KB): < 0.55 µg/mL
IC50 (SK-MEL): < 0.55 µg/mL
IC50 (LLC-PK1): < 0.55 µg/mL
IC50 (Vero [5]): 3.2 µg/mL (≈ 5.89 µM)
IC50 (BT-549): < 0.55 µg/mL
IC50 (SK-OV-3): < 0.55 µg/mL

CCN(CC)CCCC(C)Nc1ccnc2cc(Cl)ccc12 (stereo not drawn) [CHLOROQUINE]
IC50 (Vero [12]): Non-toxic
